The source of these data is ChEMBL document CHEMBL3853263, “Effect of intercalator and Lewis acid-base branched peptide complex formation: boosting affinity towards HIV-1 RRE RNA” (Medchemcomm, 2016).

For series [1], the system named is Human immunodeficiency virus 1. Nature of the series: Antiviral activity against HIV1 NL4-3 infected in human U87 cells transfected with CD4/CXCR4 assessed as inhibition of viral replication at 40 uM preincubated for 1 hr followed by viral infection for 24 hrs and subsequent compound wash out and addition of additional compound measured at 72 hrs post infection by p24 assay relative to control. Conditions: Human immunodeficiency virus 1, NL4-3, U-87 MG. It is filed as functional, U-87MG ATCC. A digest of the protocol:
(§1)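 U87-CD4/CXCR4 cells are seeded at 1 x 10⁴/well and left to adhere overnight. Compounds come from 1 mM stocks in water, diluted in RPMI. Cells are pretreated for 1 h, then infected with NL4-3 (CXCR4-tropic) at MOI 0.01 for 24 h. Cells are PBS-washed and given fresh medium with more compound. p24 is quantified in supernatant at 72 h post-infection.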

Series [2] relates to Human immunodeficiency virus 1. As to the kind of experiment: Antiviral activity against HIV1 NL4-3 infected in human U87 cells transfected with CD4/CXCR4 assessed as inhibition of viral replication at 100 uM preincubated for 1 hr followed by viral infection for 24 hrs and subsequent compound wash out and addition of additional compound measured at 72 hrs post infection by p24 assay. The series is classed as functional, cell-based. Particulars: U-87MG ATCC. A digest of the protocol:
as §1

Series [3] in a line: Cytotoxicity against human U87 cells transfected with CD4/CXCR4 assessed as decrease in cell viability up to 100 uM after 24 hrs by MTT assay. Conditions: u-87mg atcc. The series is classed as toxicity, cell-based. A digest of the protocol: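 U87 CXCR4 cells are seeded at 1 x 10⁴/well and incubated overnight at 37 °C in 5% CO₂. They are treated with 100, 50 or 10 µM (final) compound for 24 h. Tetrazolium dye is added for 4 h, then solubilization/stop solution for 1 h. A570 is read and normalized to untreated cells set at 1.0.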
(In general: Tetrazolium dyes change colour on reduction, which living cells bring about.)

Series [4] in a line: Binding affinity to HIV1 wild type [32P]-labeled RRE-2B RNA after 4 hrs by electrophoretic mobility shift assay. Set-up: species or system Human immunodeficiency virus 1. A digest of the protocol:
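5'-³²P RRE-IIB (4 nM in 2x phosphate buffer, pH 7.0) is refolded at 95 °C for 3 min, then rt for 20 min. It is mixed 1:1 with peptide in water (final 0.001–10 µM) for 4 h at rt. Complexes are resolved by 10% native PAGE at 4 °C. Kd is the 50%-binding concentration from a sigmoidal fit of % RNA bound vs log[peptide]. Triplicates.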
On the technique in general: In EMSA bound probe runs differently from free probe, usually more slowly.

Series [5] can be described thus: Cytotoxicity against HIV1 NL4-3 infected human U87 cells transfected with CD4/CXCR4 assessed as decrease in cell viability at 20 to 80 uM after 72 hrs by MTT assay. It is filed as toxicity, cell-based. Conditions: u-87mg atcc.
Series [6] has as its system Human immunodeficiency virus 1. Nature of the series: Antiviral activity against HIV1 NL4-3 infected in human U87 cells transfected with CD4/CXCR4 assessed as inhibition of viral replication preincubated for 1 hr followed by viral infection for 24 hrs and subsequent compound wash out and addition of additional compound measured at 72 hrs post infection by p24 assay. The series is classed as functional, cell-based, U-87MG ATCC. Conditions: for inhibition: U-87MG ATCC. A digest of the protocol:
as §1

Series [7] deals with Human immunodeficiency virus 1. Nature of the series: Antiviral activity against HIV1 NL4-3 infected in human U87 cells transfected with CD4/CXCR4 assessed as inhibition of viral replication at 10 uM preincubated for 1 hr followed by viral infection for 24 hrs and subsequent compound wash out and addition of additional compound measured at 72 hrs post infection by p24 assay relative to control. The series is classed as functional, U-87MG ATCC. Particulars: Human immunodeficiency virus 1, NL4-3, U-87 MG. The method in brief:
as §1

The source made the active and inactive calls. The rule behind the calls is not given here. Side chains are listed from the residue outwards. Peptide text beside a SMILES is read from it. * marks the point of attachment. X2 = NCCCC[C@H](NC(=O)[C@@H](N)CCCCN)C(=O)N[C@@H](CCCCNC(=O)c1ccc(B(O)O)cc1)C(=O)*; X1 = NCCCC[C@H](N)C(=O)N[C@@H](CCCCNc1c2ccccc2nc2ccccc12)C(=O)*; X3 = NCCCC[C@H](N)C(=O)N[C@@H](CCCCNC(=O)c1ccc(B(O)O)cc1)C(=O)*; Benzoyl(4-B(OH)2) = O=C(c1ccc(B(O)O)cc1)*; Acridin9yl = c1ccc2c(*)c3ccccc3nc2c1

As usually defined, the inhibition is the share of the control response that was lost under treatment. What is called Kd is the constant that tells how readily two partners part at equilibrium. What is called IC50 is the concentration that inhibits the measured activity by half. Consider `CC(C)C[C@H](NC(=O)[C@H](CCCCN)NC(=O)[C@H](CCCCNC(=O)[C@H](CCCCN)NC(=O)[C@H](CCCCNc1c2ccccc2nc2ccccc12)NC(=O)[C@@H](N)CCCCN)NC(=O)[C@H](CCCCN)NC(=O)[C@H](CCCCNc1c2ccccc2nc2ccccc12)NC(=O)[C@@H](N)CCCCN)C(=O)N[C@@H](CCCCNC(=O)c1ccc(B(O)O)cc1)C(=O)N[C@@H](Cc1ccc(O)cc1)C(N)=O` (H-KK(Acridin9yl)KK([Lys-X1])KLK(Benzoyl(4-B(OH)2))Y-NH2), for which the inhibition at 40 µM in series [1] is 90%. Also, the inhibition result in series [2] is “Active”. Also, the figures for the Activity entry in series [3] and in series [5] were “Dose-dependent effect” and “Non-Toxic”, respectively. Further, in series [4], the dissociation constant (Kd) worked out at 70 nM. In series [6] (Human immunodeficiency virus 1, NL4-3, U-87 MG), the IC50 turned out to be 7300 nM. Further, the inhibition result in series [6] was “Dose-dependent effect”. Also, the inhibition at 10 µM in series [7] is 60%.
On to `CC(C)C[C@H](NC(=O)[C@H](CCCCN)NC(=O)[C@H](CCCCNC(=O)[C@H](CCCCN)NC(=O)[C@H](CCCCN)NC(=O)[C@@H](N)CCCCN)NC(=O)[C@H](CCCCN)NC(=O)[C@H](CCCCN)NC(=O)[C@@H](N)CCCCN)C(=O)N[C@@H](CCCCNc1c2ccccc2nc2ccccc12)C(=O)N[C@@H](Cc1ccc(O)cc1)C(N)=O` (H-KKKK([Lys-Lys-Lys])KLK(Acridin9yl)Y-NH2), for which the inhibition entry in series [2] is “Active”. Besides, the Activity result in series [3] and in series [5] was “Non-Toxic” in each case. Further, the Kd in series [4] came out at 20 nM.
In the case of `CC(C)C[C@H](NC(=O)[C@H](CCCCN)NC(=O)[C@@H](N)CCCCN)C(=O)NCCCC[C@H](NC(=O)[C@H](CC(C)C)NC(=O)[C@H](CCCCN)NC(=O)[C@@H](N)CCCCN)C(=O)N[C@@H](CCCCN)C(=O)N[C@@H](CCCCNC(=O)c1ccc(B(O)O)cc1)C(=O)N[C@@H](CCCCNC(=O)c1ccc(B(O)O)cc1)C(=O)N[C@@H](Cc1ccc(O)cc1)C(N)=O` (H-KKLK([Leu-Lys-Lys])KK(Benzoyl(4-B(OH)2))K(Benzoyl(4-B(OH)2))Y-NH2), the Activity entry in series [3] is listed as “Non-Toxic”. In addition, the Kd in series [4] turned out to be 170 nM.
For the molecule `CC(C)C[C@H](NC(=O)[C@H](CCCCNc1c2ccccc2nc2ccccc12)NC(=O)[C@H](CCCCNC(=O)[C@H](CCCCN)NC(=O)[C@H](CCCCN)NC(=O)[C@@H](N)CCCCN)NC(=O)[C@H](CCCCN)NC(=O)[C@H](CCCCN)NC(=O)[C@@H](N)CCCCN)C(=O)N[C@@H](CCCCN)C(=O)N[C@@H](Cc1ccc(O)cc1)C(N)=O` (H-KKKK([Lys-Lys-Lys])K(Acridin9yl)LKY-NH2), the inhibition result in series [2] was “Active”. Also, in series [3], the Activity result is “Non-Toxic”. For the same molecule, the Kd in series [4] is 140 nM.
As for `CC(C)C[C@H](NC(=O)[C@@H](N)CC(C)C)C(=O)N[C@@H](CCCCN)C(=O)NCCCC[C@H](NC(=O)[C@H](CCCCN)NC(=O)[C@H](CC(C)C)NC(=O)[C@@H](N)CC(C)C)C(=O)N[C@@H](CCCCN)C(=O)N[C@@H](CCCCNC(=O)c1ccc(B(O)O)cc1)C(=O)N[C@@H](CCCCN)C(=O)N[C@@H](Cc1ccc(O)cc1)C(N)=O` (H-LLKK([Lys-Leu-Leu])KK(Benzoyl(4-B(OH)2))KY-NH2), in series [3], the Activity result is given as “Non-Toxic”. The Kd in series [4] came out at 210 nM.
Turning to `CC(C)C[C@H](NC(=O)[C@H](CC(C)C)NC(=O)[C@H](CCCCNC(=O)[C@H](CCCCN)NC(=O)[C@H](CCCCNC(=O)c1ccc(B(O)O)cc1)NC(=O)[C@@H](N)CCCCN)NC(=O)[C@H](CCCCN)NC(=O)[C@H](CCCCNC(=O)c1ccc(B(O)O)cc1)NC(=O)[C@@H](N)CCCCN)C(=O)N[C@@H](CCCCN)C(=O)N[C@@H](Cc1ccc(O)cc1)C(N)=O` (H-KK(Benzoyl(4-B(OH)2))KK([Lys-X3])LLKY-NH2), the Activity entry in series [3] was “Non-Toxic”. The Kd in series [4] turned out to be 660 nM.
For the molecule `NCCCC[C@H](NC(=O)[C@H](CCCCN)NC(=O)[C@@H](N)CCCCN)C(=O)NCCCC[C@H](NC(=O)[C@H](CCCCN)NC(=O)[C@H](CCCCN)NC(=O)[C@@H](N)CCCCN)C(=O)N[C@@H](CCCCNc1c2ccccc2nc2ccccc12)C(=O)N[C@@H](CCCCNc1c2ccccc2nc2ccccc12)C(=O)N[C@@H](CCCCN)C(=O)N[C@@H](Cc1ccc(O)cc1)C(N)=O` (H-KKKK([Lys-Lys-Lys])K(Acridin9yl)K(Acridin9yl)KY-NH2), in series [1], the inhibition at 40 µM came to 90%. For the same molecule, the inhibition entry in series [2] was “Active”. Besides, the Activity result in series [3] and in series [5] was “Non-Toxic” throughout. For the same molecule, the inhibition result in series [6] was “Dose-dependent effect”.
In the case of `CC(C)C[C@H](NC(=O)[C@@H](N)CCCCN)C(=O)N[C@@H](CCCCN)C(=O)NCCCC[C@H](NC(=O)[C@H](CCCCN)NC(=O)[C@H](CC(C)C)NC(=O)[C@@H](N)CCCCN)C(=O)N[C@@H](CCCCN)C(=O)N[C@@H](CCCCN)C(=O)N[C@@H](CCCCNC(=O)c1ccc(B(O)O)cc1)C(=O)N[C@@H](Cc1ccc(O)cc1)C(N)=O` (H-KLKK([Lys-Leu-Lys])KKK(Benzoyl(4-B(OH)2))Y-NH2), the Activity result in series [3] is listed as “Non-Toxic”. Also, in series [4], the Kd stood at 1430 nM. Further, in series [7], the inhibition at 10 µM came to 40%.
As to `CC(C)C[C@H](NC(=O)[C@H](CCCCN)NC(=O)[C@H](CCCCNC(=O)[C@H](CCCCNC(=O)c1ccc(B(O)O)cc1)NC(=O)[C@H](CCCCN)NC(=O)[C@@H](N)CCCCN)NC(=O)[C@H](CCCCNC(=O)c1ccc(B(O)O)cc1)NC(=O)[C@H](CCCCN)NC(=O)[C@@H](N)CCCCN)C(=O)N[C@@H](CCCCNC(=O)c1ccc(B(O)O)cc1)C(=O)N[C@@H](Cc1ccc(O)cc1)C(N)=O` (H-KKK(Benzoyl(4-B(OH)2))K(X2)KLK(Benzoyl(4-B(OH)2))Y-NH2), the Activity entry in series [3] was “Non-Toxic”. In addition, the Kd in series [4] turned out to be 120 nM.
As for `CC(C)C[C@H](NC(=O)[C@H](CCCCN)NC(=O)[C@@H](N)CCCCN)C(=O)NCCCC[C@H](NC(=O)[C@H](CC(C)C)NC(=O)[C@H](CCCCN)NC(=O)[C@@H](N)CCCCN)C(=O)N[C@@H](CC(C)C)C(=O)N[C@@H](CCCCN)C(=O)N[C@@H](CCCCNC(=O)c1ccc(B(O)O)cc1)C(=O)N[C@@H](Cc1ccc(O)cc1)C(N)=O` (H-KKLK([Leu-Lys-Lys])LKK(Benzoyl(4-B(OH)2))Y-NH2), the Activity entry in series [3] is “Non-Toxic”. In series [4], the Kd worked out at 330 nM.
`CC(C)C[C@H](NC(=O)[C@H](CCCCNC(=O)[C@H](CCCCN)NC(=O)[C@H](CC(C)C)NC(=O)[C@@H](N)CCCCN)NC(=O)[C@H](CCCCN)NC(=O)[C@H](CC(C)C)NC(=O)[C@@H](N)CCCCN)C(=O)N[C@@H](CCCCN)C(=O)N[C@@H](CCCCNC(=O)c1ccc(B(O)O)cc1)C(=O)N[C@@H](Cc1ccc(O)cc1)C(N)=O` (H-KLKK([Lys-Leu-Lys])LKK(Benzoyl(4-B(OH)2))Y-NH2): in series [3], the Activity result is “Non-Toxic”. For the same molecule, in series [4], the Kd came to 300 nM.
Consider `CC(C)C[C@H](NC(=O)[C@H](CCCCNC(=O)[C@H](CCCCN)NC(=O)[C@H](CCCCN)NC(=O)[C@@H](N)CCCCN)NC(=O)[C@H](CCCCN)NC(=O)[C@H](CCCCN)NC(=O)[C@@H](N)CCCCN)C(=O)N[C@@H](CCCCNC(=O)c1ccc(B(O)O)cc1)C(=O)N[C@@H](CCCCNC(=O)c1ccc(B(O)O)cc1)C(=O)N[C@@H](Cc1ccc(O)cc1)C(N)=O` (H-KKKK([Lys-Lys-Lys])LK(Benzoyl(4-B(OH)2))K(Benzoyl(4-B(OH)2))Y-NH2), for which the inhibition entry in series [2] was “Active”. Also, the Activity entry in series [3] and in series [5] was “Non-Toxic” each time. Moreover, the Kd in series [4] worked out at 280 nM.
In the case of `CC(C)C[C@H](NC(=O)[C@H](CCCCNC(=O)c1ccc(B(O)O)cc1)NC(=O)[C@H](CC(C)C)NC(=O)[C@H](CCCCNC(=O)[C@H](CCCCN)NC(=O)[C@H](CCCCN)NC(=O)[C@@H](N)CCCCN)NC(=O)[C@H](CCCCN)NC(=O)[C@H](CCCCN)NC(=O)[C@@H](N)CCCCN)C(=O)N[C@@H](Cc1ccc(O)cc1)C(N)=O` (H-KKKK([Lys-Lys-Lys])LK(Benzoyl(4-B(OH)2))LY-NH2), in series [3], the Activity result is “Non-Toxic”. Besides, the Kd in series [4] was 130 nM.
